From ChEMBL document CHEMBL1132183 (J Med Chem, 1999)

Key:
[1] = biological target: T1, Alpha-1B adrenergic receptor (Rattus norvegicus) (UniProt P15823); experiment: Antagonism of Alpha-1B adrenergic receptor subtype (-)-phenylephrine-induced contraction of rat spleen; type: functional, tissue-based
T1 sequence (whole entry): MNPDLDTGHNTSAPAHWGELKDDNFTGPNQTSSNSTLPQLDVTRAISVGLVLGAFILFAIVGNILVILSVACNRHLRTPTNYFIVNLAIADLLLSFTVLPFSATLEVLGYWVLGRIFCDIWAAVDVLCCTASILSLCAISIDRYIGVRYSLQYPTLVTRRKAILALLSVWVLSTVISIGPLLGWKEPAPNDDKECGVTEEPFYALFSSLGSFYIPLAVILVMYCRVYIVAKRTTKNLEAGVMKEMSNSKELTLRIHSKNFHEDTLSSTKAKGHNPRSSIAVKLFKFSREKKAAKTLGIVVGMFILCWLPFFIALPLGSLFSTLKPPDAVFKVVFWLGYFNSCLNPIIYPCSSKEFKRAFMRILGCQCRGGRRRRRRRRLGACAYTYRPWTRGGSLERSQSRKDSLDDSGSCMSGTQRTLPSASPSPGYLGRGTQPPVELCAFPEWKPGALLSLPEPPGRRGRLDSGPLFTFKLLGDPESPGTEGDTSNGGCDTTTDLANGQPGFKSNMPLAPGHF
Outline: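 Rat spleen, isometric cumulative (–)-phenylephrine curves at 30-min intervals; first discarded, second taken as control. Antagonist was equilibrated 30 min before the next curve.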

[2] = biological target: T2, Alpha-1A adrenergic receptor (Rattus norvegicus) (UniProt P43140); experiment: Antagonist activity against Alpha-1A adrenergic receptor (-)-noradrenaline-induced contraction of rat prostatic vas deferens; type: functional, tissue-based
T2 sequence (whole entry): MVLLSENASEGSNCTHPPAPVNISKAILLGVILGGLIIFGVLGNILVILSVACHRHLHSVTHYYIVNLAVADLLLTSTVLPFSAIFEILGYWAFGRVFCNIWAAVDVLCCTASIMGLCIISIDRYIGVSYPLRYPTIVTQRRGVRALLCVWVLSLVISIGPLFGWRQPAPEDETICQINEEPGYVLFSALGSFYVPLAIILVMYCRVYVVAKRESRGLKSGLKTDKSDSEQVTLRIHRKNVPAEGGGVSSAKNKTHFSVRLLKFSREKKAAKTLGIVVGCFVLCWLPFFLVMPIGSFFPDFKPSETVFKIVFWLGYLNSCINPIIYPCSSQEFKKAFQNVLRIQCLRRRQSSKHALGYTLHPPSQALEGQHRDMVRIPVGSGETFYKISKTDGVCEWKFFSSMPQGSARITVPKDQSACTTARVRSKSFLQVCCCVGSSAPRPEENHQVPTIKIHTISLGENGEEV
Outline: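 Isolated rat prostatic vas deferens with 0.01 μM desipramine in the bath. Isotonic cumulative (–)-noradrenaline curves were run at 30-min intervals: first discarded, second as control, then antagonist equilibrated 30 min before a new curve. pKb by Arunlakshana–Schild from dose ratios of EC50, at 2–3 antagonist concentrations, each tested four times.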

[3] = biological target: T3, Alpha-1D adrenergic receptor (Rattus norvegicus) (UniProt P23944); experiment: Alpha-1D adrenergic receptor subtype blocking activity (antagonism) against (-)-noradrenaline-induced contraction of rat thoracic aorta.; type: functional, tissue-based
T3 sequence (whole entry): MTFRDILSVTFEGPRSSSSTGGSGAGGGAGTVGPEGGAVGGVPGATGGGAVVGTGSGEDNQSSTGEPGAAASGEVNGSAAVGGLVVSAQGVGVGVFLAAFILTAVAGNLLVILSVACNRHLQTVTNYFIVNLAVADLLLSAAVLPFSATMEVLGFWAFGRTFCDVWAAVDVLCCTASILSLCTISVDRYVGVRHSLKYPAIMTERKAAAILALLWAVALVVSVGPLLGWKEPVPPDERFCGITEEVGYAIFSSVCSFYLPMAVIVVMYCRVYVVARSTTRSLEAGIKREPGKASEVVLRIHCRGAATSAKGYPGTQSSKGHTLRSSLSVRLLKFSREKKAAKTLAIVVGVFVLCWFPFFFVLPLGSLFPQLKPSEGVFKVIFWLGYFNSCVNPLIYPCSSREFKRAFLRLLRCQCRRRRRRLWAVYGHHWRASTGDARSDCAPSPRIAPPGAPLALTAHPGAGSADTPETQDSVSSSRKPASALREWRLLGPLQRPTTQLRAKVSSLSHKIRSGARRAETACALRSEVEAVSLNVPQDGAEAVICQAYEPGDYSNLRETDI
Outline: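 Helicoidal strips of rat thoracic aorta under 1 g tension, bath with 0.01 μM desipramine and 1 μM (±)-propranolol, equilibrated ≥1 h. Cumulative (–)-noradrenaline curves at 30-min intervals: first two discarded, third as control, fourth after 30-min antagonist exposure. pKb by Arunlakshana–Schild from EC50 dose ratios at 2–3 antagonist concentrations, each tested four times.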

[4] = biological target: T4, 5-hydroxytryptamine receptor 1A (Homo sapiens, UniProt P08908); experiment: Displacement of [3H]8-hydroxy-2-(di-n-propylamino)tetralin from human 5-hydroxytryptamine 1A receptor
T4 sequence (P08908 whole entry): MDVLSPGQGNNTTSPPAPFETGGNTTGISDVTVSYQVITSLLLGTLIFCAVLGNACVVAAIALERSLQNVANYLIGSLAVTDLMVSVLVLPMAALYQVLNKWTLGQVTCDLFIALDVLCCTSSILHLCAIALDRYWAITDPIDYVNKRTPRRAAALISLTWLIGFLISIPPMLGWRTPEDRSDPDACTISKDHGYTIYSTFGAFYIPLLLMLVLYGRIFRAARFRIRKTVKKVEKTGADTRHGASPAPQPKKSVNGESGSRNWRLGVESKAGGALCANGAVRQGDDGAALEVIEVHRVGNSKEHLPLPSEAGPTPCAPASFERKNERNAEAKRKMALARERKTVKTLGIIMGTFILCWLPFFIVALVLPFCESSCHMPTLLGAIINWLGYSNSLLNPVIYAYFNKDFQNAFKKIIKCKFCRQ
Outline: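 Membranes of HeLa cells stably transfected with human 5-HT1A (genomic clone G-21), in 50 mM Tris-HCl pH 7.4, 2.5 mM MgCl2, 10 μM pargiline. […] Nonspecific binding defined with 10 μM 5-HT. Filtration, scintillation counting. Ki by Cheng–Prusoff; 2–3 experiments in triplicate.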

[5] = biological target: T5, Alpha-1A adrenergic receptor (Homo sapiens, UniProt P35348); experiment: Displacement of [3H]prazosin from human cloned Alpha-1A adrenergic receptor
T5 sequence (P35348 whole entry): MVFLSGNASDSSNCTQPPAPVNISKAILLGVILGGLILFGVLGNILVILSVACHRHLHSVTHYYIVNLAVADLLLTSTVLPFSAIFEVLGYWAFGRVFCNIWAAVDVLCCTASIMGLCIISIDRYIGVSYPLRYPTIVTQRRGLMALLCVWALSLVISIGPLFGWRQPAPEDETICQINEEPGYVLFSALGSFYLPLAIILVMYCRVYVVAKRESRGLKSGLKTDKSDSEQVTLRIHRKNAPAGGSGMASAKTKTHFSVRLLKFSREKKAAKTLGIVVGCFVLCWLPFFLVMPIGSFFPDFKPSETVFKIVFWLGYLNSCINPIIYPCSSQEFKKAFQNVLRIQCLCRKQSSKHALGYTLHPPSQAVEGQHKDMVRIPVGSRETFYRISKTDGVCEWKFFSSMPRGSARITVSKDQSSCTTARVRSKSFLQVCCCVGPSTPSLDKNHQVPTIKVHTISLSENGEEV
Outline: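 CHO cells stably transfected with each human α1 subtype; 30 μg membrane protein in 50 mM Tris-HCl pH 7.4 with 0.1–0.4 nM [3H]prazosin, 30 min at 25 °C. Competitors 1 pM–10 μM. Nonspecific binding defined with 10 μM phentolamine. Filtration, scintillation counting. Ki by Cheng–Prusoff; 2–3 experiments in triplicate.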

[6] = biological target: Serotonin 2 (5-HT2) receptor (Rattus norvegicus, UniProt P30994+P08909+P14842); experiment: Displacement of [3H]ketanserin from rat brain 5-hydroxytryptamine 2 receptor
Outline: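 Rat cerebral cortex membranes (male Sprague–Dawley) in Tris-HCl pH 7.4 with 10 μM pargiline and 0.1% ascorbic acid were incubated 20 min at 37 °C with 0.7–1.3 nM [3H]ketanserin (5-HT2A). Nonspecific binding was defined by 2 μM ketanserin. Bound label was counted after filtration, and Ki was derived by Cheng–Prusoff.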

Structure (SMILES) | pKb [1] | pKb [2] | pKb [3] | Ki [4] [nM] | Ki [5] [nM] | Log Ki [6]
COc1cccc(OC)c1O[C@@H]1CCC(NCC2COc3ccccc3O2)C1O (stereo in doubt; 7) [listing 1 of 2 here] | 6.27 | 5.89 | 7.32 | – | – | –
COc1cccc(OC)c1O[C@@H]1CCC(NCC2COc3ccccc3O2)C1O (stereo in doubt; 8) [listing 1 of 2 here] | 6.17 | 5.79 | 6.94 | – | – | –
COc1ccccc1O[C@@H]1CCC(NCC2COc3ccccc3O2)C1O (stereo in doubt; 5) [listing 1 of 2 here] | – | – | – | 24.5 | – | –
COc1cccc(OC)c1O[C@@H]1CCC(NCC2COc3ccccc3O2)C1O (stereo in doubt; 8) [listing 2 of 2 here] | – | – | – | 33.9 | – | –
COc1ccccc1O[C@@H]1CCC(NCC2COc3ccccc3O2)C1O (stereo in doubt; 5) [listing 2 of 2 here] | 6.24 | 5.68 | 7.15 | – | – | –
COc1cccc(OC)c1O[C@@H]1CCC(NCC2COc3ccccc3O2)C1O (stereo in doubt; 7) [listing 2 of 2 here] | – | – | – | 50.1 | – | –
OC1C(NCC2COc3ccccc3O2)CC[C@H]1Oc1ccccc1 (stereo in doubt; 3) | 6.45 | 5.48 | 7.66 | – | – | –
COc1ccccc1O[C@@H]1CCC(NCC2COc3ccccc3O2)C1O (stereo in doubt; 6) [listing 1 of 2 here] | – | – | – | 26.9 | – | –
OC1C(NCC2COc3ccccc3O2)CC[C@H]1Oc1ccccc1 (stereo in doubt; 4) | 6.47 | 5.7 | 7.85 | – | – | –
COc1ccccc1O[C@@H]1CCC(NCC2COc3ccccc3O2)C1O (stereo in doubt; 6) [listing 2 of 2 here] | 6.8 | 6.56 | 7.3 | – | – | –
COc1cccc(OC)c1OCCNCC1COc2ccccc2O1 (stereo not drawn) | 8.21 | 9.36 | 8.6 | 2.09 | 0.427 | -6
